Assay results collected from several papers.
Target: Calcium/calmodulin-dependent protein kinase kinase 2 (CAMKK2, Homo sapiens, UniProt Q96RR4)

| Compound | observed | mode | technique | tested at | quantity | result |
| --- | --- | --- | --- | --- | --- | --- |
| O=C(O)[C@H]1[C@H](Cn2nnc3ccccc3c2=O)CC[C@@H]1C(=O)c1ccc(OCCC2CCOCC2)cc1 | cell-free assay | – | competition with immobilised ligand | 1 µM | remaining binding | 90% |
| Cn1c(=O)n(-c2ccc(C(C)(C)C#N)cc2)c2c3cc(-c4cnc5ccccc5c4)ccc3ncc21 | enzyme activity | inhibitor | – | 10 µM | remaining activity | 61% |
| C[C@H](c1ccnc(Nc2nc3ccc(-c4cc(N(C)C)ncn4)cc3[nH]2)c1)N1CCN(C(=O)CC(F)(F)F)CC1 | cell-free assay | – | competition with immobilised ligand | 0.1 µM | remaining binding | 77% |
| Cc1ccc(C(=O)Nc2ccc(CN3CCN(C)CC3)c(C(F)(F)F)c2)cc1C#Cc1cnc2cccnn12 | enzyme activity | inhibitor | – | 23.5 nM | remaining activity | 83% |
| CS(=O)(=O)Nc1cccc(-c2csc(NC(=O)CSc3nc4nccnc4c(=O)n3CCc3ccccc3)n2)c1 | enzyme activity | inhibitor | – | 10 µM | inhibition | 4% |
| CC(=O)Nc1c(C(C)=O)c(=O)n(C)c2nc(-c3ccc(Cl)cc3Cl)c(-c3ccc(Cl)cc3)cc12 | cell-free assay | – | competition with immobilised ligand | 1 µM | remaining binding | 100% |
| COc1cc(/C=C/C(=O)CC(=O)/C=C/c2ccc(O)c(OC)c2)ccc1O | enzyme activity | inhibitor | – | 1 µM | activity vs control | 44% |
| O=C(Nc1cnn(-c2csc(C(=O)NC3COC3)c2)c1)Nc1ccccc1Cl | enzyme activity | inhibitor | – | 5 µM | remaining activity | 91.1% |
| COc1cccc2c(NCc3ccccc3)nc(-n3c(N)nc4ccccc43)nc12 | target engagement in cells | inhibitor | chemoproteomics | 20 mM | inhibition | -5.8% |
| CC(C)(C)c1nc2c(s1)c1nc(N)ncc1c1ccc(NS(=O)(=O)c3c(F)cccc3F)c(F)c12 | enzyme activity | inhibitor | radiometric | 1 µM | remaining activity | 107% |
| Cn1c2c(Cl)c(Cl)ccc2c2cc[nH]c(=O)c21 | thermal stability | – | DSF | 10 µM | ΔTm | 0.6 °C |
| COc1cc(Nc2cnc(C#N)c(O[C@H](C)CN(C)C)n2)ncc1-c1cnn(C)c1 | enzyme activity | inhibitor | radiometric | 1 µM | remaining activity | 103% |
| Nc1nc(Nc2ccccc2)sc1C(=O)c1c(F)cccc1F | enzyme activity | inhibitor | – | 10 µM | remaining activity | 12% |
| FC(F)(F)Oc1cccc(-c2cnc3ccc(-c4ccncc4)nn23)c1 | enzyme activity | inhibitor | radiometric | 5 µM | activity vs control | 60% |
| Cn1c2c(Cl)c(Cl)ccc2c2cn[nH]c(=O)c21 | thermal stability | – | DSF | 10 µM | ΔTm | 0.4 °C |
| CN1CC(Oc2cnc(C#N)cc2-c2ccn3nc(NC(=O)C4CC4)cc3c2)C1 | enzyme activity | inhibitor | – | 1 µM | inhibition | 5% |
| CCCOc1ccc([C@H]2[C@H](C(=O)O)[C@@H](c3ccc4c(c3)OCO4)CN2CC(=O)Nc2c(CC)cccc2CC)cc1 | cell-free assay | – | competition with immobilised ligand | 1 µM | remaining binding | 93% |
| O=C(O)c1ccc2c3c1cccc3c(=O)n1c3ccccc3nc21 | cell-free assay | – | – | 0.5 µM | remaining signal | 7.88% |
| O=C(NCc1ncc(C(F)(F)F)cc1Cl)c1ccc2c(c1)C1(CCS(=O)(=O)CC1)[C@H](C1CC1)N2S(=O)(=O)c1ccc(F)cc1 | cell-free assay | – | competition with immobilised ligand | 1 µM | remaining binding | 100% |
| Cc1cc(NC(=O)c2cccc3cc(-c4cccc5[nH]nc(N)c45)ccc23)ccc1F | enzyme activity | inhibitor | – | 0.1 µM | activity vs control | 90% |
| CCC1(CC)NC(=O)c2c(c3ccc(Cl)c(Cl)c3n2C)C1C#N (centres unmarked) | thermal stability | – | DSF | 10 µM | ΔTm | 0.3 °C |
| N#CCCc1ccc2c(c1)-c1[nH]c3ccc([N+](=O)[O-])cc3c1CC(=O)N2 | cell-free assay | – | – | 0.5 µM | remaining signal | 86.8% |
| CC(C)(O)[C@H]1CC[C@H](Nc2ccc3ncc(-c4cccc(C(F)(F)F)c4)n3n2)CC1 | enzyme activity | inhibitor | – | 1 µM | remaining activity | 96.9% |
| Cc1c[nH]c2nccc(Oc3c(F)cc(Nc4cc(Cl)nc(N)n4)cc3F)c12 | cell-free assay | – | competition with immobilised ligand | 0.1 µM | remaining binding | 98% |
| COc1cc2nccc(Oc3ccc(NC(=O)Nc4ccc(F)cc4F)c(F)c3)c2cc1OC | thermal stability | – | DSF | 10 µM | ΔTm | 5 to 10 °C |
| CCS(=O)(=O)c1cc2cc(C[C@@](O)(CC(C)(C)c3ccc(F)cc3C(N)=O)C(F)(F)F)[nH]c2cn1 | cell-free assay | – | competition with immobilised ligand | 1 µM | remaining binding | 56% |
| CS(=O)(=O)CCNCc1ccc(-c2ccc3ncnc(Nc4ccc(OCc5cccc(F)c5)c(Cl)c4)c3c2)o1 | cell-free assay | – | – | 0.5 µM | remaining signal | 101% |
| O=C(Nc1ccc(Oc2ccc(F)cc2)cc1)N1CCc2ncccc2[C@H]1c1ccc(F)cc1 | cell-free assay | – | competition with immobilised ligand | 1 µM | remaining binding | 100% |
| CCCCNc1ncc2c(-c3ccc(F)cc3)nn(C[C@H]3CC[C@H](N)CC3)c2n1 | target engagement in cells | inhibitor | chemoproteomics | 20 mM | inhibition | 33.4% |
